The source of these data is ChEMBL document CHEMBL1125205, “Phosphorus-containing inhibitors of HMG-CoA reductase. 2. Synthesis and biological activities of a series of substituted pyridines containing a hydroxyphosphinyl moiety” (J Med Chem, 1991).

The test system of assay [1] is Rattus norvegicus. The experiment in a line: The compound was tested in vivo for inhibition of Cholesterol Biosynthesis from [14C]- acetate in rat after intravenous administration. It is filed as functional. Put shortly: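 Male Sprague-Dawley rats (200-300 g) were kept on a reverse light cycle. Salt forms were given iv into the tail vein in saline, 5 min before ip sodium [1-14C]acetate (25 µCi/100 g), dosed 2 h before mid-dark. Blood was taken 2 h after mid-dark. Read-out: 14C nonsaponifiable plasma lipid per mL versus controls, 4-5 rats/group. ED50 from log dose regressions, mean of ≥2 experiments.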

For assay [2], the species on record is Rattus norvegicus. The experiment in a line: The compound was tested for inhibition of Cholesterol synthesis from [14C]- Acetate in hepatocytes of rats. The class given is functional. Particulars: Hepatocyte. Put shortly: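 Rat hepatocytes were freshly isolated by collagenase perfusion, 70-90% viable. Cells were suspended at 5 × 10^6 per 2.0 mL in Tris pH 7.4 incubation medium with cofactors; DMSO was ≤1.0% final. Incubation was with [14C]acetate (2 µCi/mL) for 2.0 h at 37 °C. Lipids were extracted by Bligh-Dyer and the percent of label in the cholesterol peak was compared with controls. I50 from composite curves of two or more studies.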

In assay [3] the test system is Rattus norvegicus. The experiment in a line: The compound was tested in vivo for inhibition of Cholesterol Biosynthesis from [14C]- acetate in rat after peroral administration. It is filed as functional. Particulars: po.
The species entered for the next assay is Homo sapiens. The experiment in a line: The compound was tested for inhibition of Cholesterol synthesis from [14C]- Acetate in human skin fibroblasts. The class given is functional. The method in brief: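 Human skin fibroblasts (passage 7-27) were plated at 5 × 10^5 cells/well and cultured 18 h. Sterol synthesis was induced by 24 h in serum-free MEM with 1.0% fatty acid-free BSA. Cells were preincubated with compound for 30 min (DMSO ≤1.0%), then given sodium [1-14C]acetate at 2.0 µCi/mL for 4 h. Label in the extracted cholesterol peak was compared with controls. I50 from composite curves of ≥2 experiments.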

Assay [4] is described as follows: It is the ratio of I50 fibroblasts to that of I50 hepatocytes. It is filed as functional, Hepatocyte. The method in brief:
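Selectivity is the ratio of I50 in human skin fibroblasts to I50 in freshly isolated rat hepatocytes. Each I50 came from [14C]acetate incorporation into cholesterol, measured as percent inhibition versus controls from composite dose-response data.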

Assay [5] addresses T1, 3-hydroxy-3-methylglutaryl-coenzyme A reductase (Rattus norvegicus, UniProt P51639).
T1 sequence (P51639 whole entry): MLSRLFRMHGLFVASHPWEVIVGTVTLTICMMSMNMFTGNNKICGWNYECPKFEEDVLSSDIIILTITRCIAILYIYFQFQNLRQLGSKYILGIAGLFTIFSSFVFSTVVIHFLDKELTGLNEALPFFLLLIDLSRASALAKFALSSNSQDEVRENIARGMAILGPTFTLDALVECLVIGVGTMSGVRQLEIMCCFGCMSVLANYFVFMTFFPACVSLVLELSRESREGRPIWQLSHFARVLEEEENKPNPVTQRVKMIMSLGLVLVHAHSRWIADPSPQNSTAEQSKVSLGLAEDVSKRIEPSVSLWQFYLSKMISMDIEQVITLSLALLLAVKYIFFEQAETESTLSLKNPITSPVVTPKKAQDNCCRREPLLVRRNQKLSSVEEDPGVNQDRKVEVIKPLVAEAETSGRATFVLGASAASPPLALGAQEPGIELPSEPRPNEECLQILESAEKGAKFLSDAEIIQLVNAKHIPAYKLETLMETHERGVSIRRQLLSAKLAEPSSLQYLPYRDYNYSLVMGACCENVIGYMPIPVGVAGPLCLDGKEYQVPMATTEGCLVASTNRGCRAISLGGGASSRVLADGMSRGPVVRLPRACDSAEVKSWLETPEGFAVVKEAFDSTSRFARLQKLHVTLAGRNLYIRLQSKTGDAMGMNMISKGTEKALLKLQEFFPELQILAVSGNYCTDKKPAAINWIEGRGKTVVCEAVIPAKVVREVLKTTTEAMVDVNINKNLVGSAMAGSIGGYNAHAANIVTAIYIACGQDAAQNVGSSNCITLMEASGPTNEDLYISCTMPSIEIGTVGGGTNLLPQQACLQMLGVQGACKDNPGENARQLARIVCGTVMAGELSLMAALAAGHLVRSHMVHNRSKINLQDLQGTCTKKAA
The experiment in a line: In vitro for inhibition of rat HMG-CoA reductase. Particulars: read-out: I50. The method in brief: (§1)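 Enzyme source: hepatic microsomes from cholestyramine-fed Sprague-Dawley rats. Final assay conditions: 0.04 M potassium phosphate pH 7.2, KCl, sucrose, EDTA, 10 mM DTT, 1% DMSO, 50-200 µg microsomal protein. Microsomes were preincubated with 2.7 mM NADPH for 15 min at 37 °C, then with compound for 15 min. 100 µM 14C-[D,L]-HMG-CoA was then added for 20 min at 37 °C. Read-out: 14C-mevalonate, corrected by 3H-mevalonate recovery. I50 taken from composite dose-response regressions, 2-5 experiments.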

The target of assay [6] is T1, 3-hydroxy-3-methylglutaryl-coenzyme A reductase. Briefly: The compound was tested in vitro for inhibition of rat hepatic HMG-CoA reductase. It is filed as functional. The following applies: read-out: I50. The method in brief: as §1

As to `CC[C@H](C)C(=O)O[C@@H]1C[C@@H](C)C=C2C=C[C@H](C)[C@H](CC[C@@H](O)C[C@H](O)CC(=O)[O-])C21.[Na+]` (some centres undefined), the ED50 was found to be 0.033 mg/kg in the assay with Rattus norvegicus [1] and 0.4 mg/kg in the assay with Rattus norvegicus [3]. Further, the figures for the IC50 in the assay filed under Rattus norvegicus [2] (read-out: I50) and in the assay filed under Homo sapiens (read-out: I50) were 146 nM and 18.8 nM, respectively.
Consider `CCc1c(-c2ccccc2)nc(C(C)C)c(/C=C/P(=O)([O-])C[C@H](O)CC(=O)[O-])c1-c1ccc(F)cc1.[Na+].[Na+]`, for which the Selectivity in assay [4] was determined as 19.5. Besides, the figures for the 50% effective dose (ED50) in the assay on Rattus norvegicus [1] and in the assay with Rattus norvegicus [3] were 0.2 mg/kg and above 10 mg/kg, respectively. In addition, the IC50 was determined as 241 nM in the assay listed under Rattus norvegicus [2] (read-out: I 50), 0.55 nM in assay [5] and 4700 nM in the assay listed under Homo sapiens (read-out: I 50).
Consider `CC(C)c1nc(-c2ccccc2)cc(-c2ccc(F)cc2)c1C#CP(=O)([O-])C[C@H](O)CC(=O)[O-].[Li+].[Li+]`, for which, in assay [4], the Selectivity is listed as 47. Moreover, the median effective dose (ED50) in the assay with Rattus norvegicus [1] came to 0.47 mg/kg; in the assay on Rattus norvegicus [3], 3.9 mg/kg. In addition, the results for the IC50 (in the assay filed under Rattus norvegicus [2] (read-out: I 50); in assay [5]; in the assay listed under Homo sapiens (read-out: I 50)) were 197 nM, 62 nM and 9300 nM, respectively.
With `CC(C)c1nc(-c2ccccc2)cc(-c2ccc(F)cc2)c1/C=C/P(=O)([O-])C[C@H](O)CC(=O)[O-].[Li+].[Li+]`, in assay [4], the Selectivity came to 26. Further, the 50% effective dose (ED50) in the assay on Rattus norvegicus [1] is 0.22 mg/kg; in the assay with Rattus norvegicus [3], 21.4 mg/kg. For the same compound, the IC50 in the assay filed under Rattus norvegicus [2] (read-out: I 50) was 77 nM; in assay [5], 1.9 nM; in the assay filed under Homo sapiens (read-out: I 50), 2000 nM.
Regarding `Cc1c(-c2ccccc2)nc(C(C)C)c(/C=C/P(=O)([O-])C[C@H](O)CC(=O)[O-])c1-c1ccc(F)cc1.[Na+].[Na+]`, the Selectivity in assay [4] amounted to 7.7. For the same compound, the values for the ED50 in the assay with Rattus norvegicus [1] and with Rattus norvegicus [3] were 0.1 mg/kg and 0.46 mg/kg, respectively. Moreover, the IC50 in the assay listed under Rattus norvegicus [2] (read-out: I 50) came to 260 nM; in assay [5] it was 1.2 nM; in the assay listed under Homo sapiens (read-out: I 50) it was 2000 nM.
`CC(C)c1nc(C(C)(C)C)cc(-c2ccc(F)cc2)c1C#CP(=O)([O-])C[C@H](O)CC(=O)[O-].[Na+].[Na+]`: the Selectivity in assay [4] was determined as 4.3. Also, the values for the ED50 in the assay with Rattus norvegicus [1] and in the assay with Rattus norvegicus [3] were 0.7 mg/kg and 3.5 mg/kg, respectively. Also, the IC50 was 556 nM in the assay filed under Rattus norvegicus [2] (read-out: I 50), 6.1 nM in assay [5] and 2400 nM in the assay filed under Homo sapiens (read-out: I 50).
For the compound `Cc1c(-c2ccccc2)nc(C(C)C)c(C#CP(=O)([O-])C[C@H](O)CC(=O)[O-])c1-c1ccc(F)cc1.[Li+].[Li+]`, in assay [4], the Selectivity was determined as 140. The ED50 is 0.13 mg/kg with Rattus norvegicus [1] and 3.1 mg/kg in the assay on Rattus norvegicus [3]. Besides, the IC50 came to 81 nM in the assay listed under Rattus norvegicus [2] (read-out: I 50), 4.5 nM in assay [5] and 11300 nM in the assay listed under Homo sapiens (read-out: I 50).
As to `CC[C@H](C)C(=O)O[C@H]1C[C@H](O)C=C2C=C[C@H](C)[C@H](CC[C@@H](O)C[C@@H](O)CC(=O)[O-])[C@H]21.[Na+]` [PRAVASTATIN SODIUM], the Selectivity in assay [4] is 31. Also, the figures for the ED50 in the assay on Rattus norvegicus [1] and in the assay with Rattus norvegicus [3] were 0.053 mg/kg and 0.75 mg/kg, respectively. The IC50 in assay [6] came to 24 nM.

What is called ED50 is the midpoint of the dose-response relation. Low readings indicate greater potency, high ones weaker potency.
